Laboratory results published in the M2OR odorant receptor database.

Legend:
Conditions in all cases: stereoisomer not certain
[1] = tested on: OR1A1 G108A N109K A154T N155S
Summary of the method: (§1)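 Each entry records the cell line, G-protein, co-transfected protein and tags used. Methods varied with the source, often transient luciferase assays in mammalian cell lines. A receptor–molecule pair is called responsive (active) if the original authors judged its signal statistically different from baseline and non-responsive (inactive) otherwise.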

OR1A1 G108A N109K = tested on: OR1A1 G108A N109K
Summary of the method: as §1

OR1A1 G108A = tested on: OR1A1 G108A
Summary of the method: as §1

OR1A1 I114T = tested on: OR1A1 I114T
Summary of the method: as §1

OR1A1 I205V = tested on: OR1A1 I205V
Summary of the method: as §1

OR1A1 N109K = tested on: OR1A1 N109K
Summary of the method: as §1

OR1A1 T110A = tested on: OR1A1 T110A
Summary of the method: as §1

OR1A1 T277V = tested on: OR1A1 T277V
Summary of the method: as §1

OR1A1 T99M = tested on: OR1A1 T99M
Summary of the method: as §1

OR1A1 V254T = tested on: OR1A1 V254T
Summary of the method: as §1

Measured: odorant receptor agonist call

Sequence of OR1A1 G108A (as listed by the source, stated change not applied): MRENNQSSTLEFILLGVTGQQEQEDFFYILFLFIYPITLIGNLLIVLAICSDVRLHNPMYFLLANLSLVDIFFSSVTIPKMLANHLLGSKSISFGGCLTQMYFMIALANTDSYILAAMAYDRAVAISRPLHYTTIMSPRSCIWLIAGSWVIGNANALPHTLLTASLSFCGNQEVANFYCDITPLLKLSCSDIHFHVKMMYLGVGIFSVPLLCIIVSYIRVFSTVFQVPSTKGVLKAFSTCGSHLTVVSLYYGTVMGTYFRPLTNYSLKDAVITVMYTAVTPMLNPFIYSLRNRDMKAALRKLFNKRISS
Sequence of OR1A1 T277V (as listed by the source, stated change not applied): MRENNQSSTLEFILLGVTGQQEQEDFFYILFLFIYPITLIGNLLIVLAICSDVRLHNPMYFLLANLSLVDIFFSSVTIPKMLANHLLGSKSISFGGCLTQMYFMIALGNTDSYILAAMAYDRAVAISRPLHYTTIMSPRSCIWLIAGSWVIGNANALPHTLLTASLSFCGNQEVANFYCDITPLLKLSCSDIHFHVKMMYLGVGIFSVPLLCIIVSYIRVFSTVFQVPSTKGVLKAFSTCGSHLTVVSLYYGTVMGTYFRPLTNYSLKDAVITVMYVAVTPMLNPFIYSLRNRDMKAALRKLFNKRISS
Sequence of OR1A1 I205V (as listed by the source, stated change not applied): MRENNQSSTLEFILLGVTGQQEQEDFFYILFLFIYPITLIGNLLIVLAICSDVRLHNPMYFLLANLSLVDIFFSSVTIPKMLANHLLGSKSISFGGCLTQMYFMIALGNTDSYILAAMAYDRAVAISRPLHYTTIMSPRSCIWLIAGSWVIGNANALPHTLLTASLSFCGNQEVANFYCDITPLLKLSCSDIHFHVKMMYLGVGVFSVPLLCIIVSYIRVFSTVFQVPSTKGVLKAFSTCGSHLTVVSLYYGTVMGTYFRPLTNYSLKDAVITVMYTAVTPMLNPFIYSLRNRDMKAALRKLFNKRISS
Sequence of OR1A1 T110A (as listed by the source, stated change not applied): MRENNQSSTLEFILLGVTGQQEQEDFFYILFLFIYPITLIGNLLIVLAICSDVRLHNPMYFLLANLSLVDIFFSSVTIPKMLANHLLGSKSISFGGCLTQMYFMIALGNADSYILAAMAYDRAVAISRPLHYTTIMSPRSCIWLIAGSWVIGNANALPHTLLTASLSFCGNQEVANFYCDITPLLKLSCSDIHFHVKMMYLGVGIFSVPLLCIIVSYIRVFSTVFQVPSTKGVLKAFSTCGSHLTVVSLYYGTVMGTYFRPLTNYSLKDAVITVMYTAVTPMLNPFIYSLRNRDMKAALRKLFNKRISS
Sequence of OR1A1 N109K (as listed by the source, stated change not applied): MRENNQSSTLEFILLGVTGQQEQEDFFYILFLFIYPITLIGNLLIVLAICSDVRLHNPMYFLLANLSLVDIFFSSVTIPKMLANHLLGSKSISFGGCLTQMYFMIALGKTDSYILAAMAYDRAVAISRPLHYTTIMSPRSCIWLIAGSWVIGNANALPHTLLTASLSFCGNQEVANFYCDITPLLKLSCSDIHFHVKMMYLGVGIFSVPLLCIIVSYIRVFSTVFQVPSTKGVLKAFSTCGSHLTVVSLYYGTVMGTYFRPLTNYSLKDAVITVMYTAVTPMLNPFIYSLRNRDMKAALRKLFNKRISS
Sequence of OR1A1 I114T (as listed by the source, stated change not applied): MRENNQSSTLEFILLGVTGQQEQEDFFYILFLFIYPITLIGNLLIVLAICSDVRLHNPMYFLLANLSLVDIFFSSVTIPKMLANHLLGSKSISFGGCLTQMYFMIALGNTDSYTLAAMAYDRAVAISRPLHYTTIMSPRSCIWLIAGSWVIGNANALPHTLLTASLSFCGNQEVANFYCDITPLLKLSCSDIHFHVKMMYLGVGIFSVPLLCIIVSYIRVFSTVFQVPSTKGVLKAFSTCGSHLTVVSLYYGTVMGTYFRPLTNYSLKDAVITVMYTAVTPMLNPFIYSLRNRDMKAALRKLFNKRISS
Sequence of OR1A1 T99M (as listed by the source, stated change not applied): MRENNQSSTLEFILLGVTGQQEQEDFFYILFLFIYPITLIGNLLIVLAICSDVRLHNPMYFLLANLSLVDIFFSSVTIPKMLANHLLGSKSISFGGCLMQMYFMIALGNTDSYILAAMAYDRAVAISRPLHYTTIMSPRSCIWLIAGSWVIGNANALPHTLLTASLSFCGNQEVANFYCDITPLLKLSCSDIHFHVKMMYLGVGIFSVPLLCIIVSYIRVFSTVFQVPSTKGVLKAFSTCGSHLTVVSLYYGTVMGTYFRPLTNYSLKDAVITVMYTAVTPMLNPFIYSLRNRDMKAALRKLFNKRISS
Sequence of OR1A1 V254T (as listed by the source, stated change not applied): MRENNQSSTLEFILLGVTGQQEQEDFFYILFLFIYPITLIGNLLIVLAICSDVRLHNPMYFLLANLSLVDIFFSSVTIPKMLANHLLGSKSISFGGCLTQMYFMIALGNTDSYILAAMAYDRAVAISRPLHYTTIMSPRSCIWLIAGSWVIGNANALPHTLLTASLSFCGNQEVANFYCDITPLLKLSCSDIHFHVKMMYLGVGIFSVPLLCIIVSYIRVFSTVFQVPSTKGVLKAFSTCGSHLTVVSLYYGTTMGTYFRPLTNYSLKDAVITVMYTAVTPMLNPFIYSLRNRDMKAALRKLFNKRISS

CC(C)=CCCC(C)CCO (stereo not given)
inactive: [1] | OR1A1 G108A N109K | OR1A1 G108A | OR1A1 N109K
active: all other assays above
